From publication PMC12554292 (Drug Design, Development and Therapy, 2025)
Read-outs that look alike come from different tables or passages of the source. One block for each compound: values may come before it.

Columns and labels:
Huh-7 cells [1] = experiment: Live and dead cell staining; assay type: cell-based, human; settings: 5, 10, 20 μM, 24h
Method in brief: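 Huh-7 cells seeded at 3 × 10^3 cells/well and incubated overnight. Treated with test compound at 0, 5, 10 or 20 μM for 24 h, then stained with Calcein-AM and PI for 1 h in the dark and imaged by fluorescence confocal microscopy. 5–6 replicates per group.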

Huh-7 cells [2] = experiment: DNA damage staining; assay type: cell-based, human; settings: 5, 10, 20 μM, 24h
Method in brief: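 Huh-7 cells seeded at 3 × 10^3 cells/well and exposed to test compound at 0, 5, 10 or 20 μM for 24 h. Stained with a DNA damage detection kit (nuclei blue, DNA-damaged cells green), then imaged by fluorescence microscopy. 5–6 replicates per group.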

Female KM mice = experiment: Acute oral toxicity test; assay type: in vivo; settings: 500 mg/kg, intragastric administration
Method in brief: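 Female Kunming mice (SPF, 8 weeks), acclimated 7 days with free water on a 12 h light/dark cycle; 6 per group. Test compound at 500 mg/kg given intragastrically in 5% DMSO + 40% PEG300 + 1% Tween 80 + 54% saline; controls received an equal volume of vehicle. Body weight and appearance were followed for 14 days. Heart, liver, spleen, lungs and kidneys were then weighed for organ coefficients and examined by H&E histology.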

Huh-7 cells [3] = experiment: CCK-8 cell viability and IC50 measurement, Huh-7; assay type: cell-based, human; settings: read-out: IC50 Huh-7
Method in brief: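 Huh-7 cells (ATCC) in DMEM or RPMI 1640 with 10% FBS, 37°C, 5% CO2; seeded 3 × 10^3 cells/well and left to adhere overnight. […] CCK-8 added for 1 h, A450 read. Viability as % of control; IC50 from inhibition by nonlinear regression. n > 5; mean ± SE.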

Huh-7 cells [4] = experiment: Autophagy staining assay; assay type: cell-based, human; settings: 5, 10, 20 μM, 24 h, MDC probe
Method in brief: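 Huh-7 cells were seeded at 3 × 10^3 cells/well and exposed to 0, 5, 10 or 20 μM test compound for 24 h. Medium was removed, and cells were stained with monodansylcadaverine for 1 h in the dark at 37°C, then imaged by confocal microscopy. Replicates: 5–6 per group.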

Huh-7 cells [5] = experiment: RT-PCR gene expression analysis; assay type: cell-based, human; settings: 10 μM, 72 h
Method in brief: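 Huh-7 cells in 12-well plates were treated with 10 μM test compound for 72 h. Total RNA was extracted with TRIzol, and gene expression was measured by SYBR Green real-time PCR using specific primer pairs.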

Huh-7 cells [6] = experiment: Apoptosis assay; assay type: cell-based, human; settings: 5, 10, 20 μM, 72h
Huh-7 cells [7] = experiment: Western blot protein expression analysis; assay type: cell-based, human; settings: 10 μM, 72 h
Method in brief: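 Huh-7 cells in 12-well plates were treated with 10 μM test compound for 72 h. Whole-cell protein was extracted in RIPA buffer with protease/phosphatase inhibitors and immunoblotted for γH2AX, caspase-3, caspase-9, PARP, cyclin D, cyclin E, LC3 and β-actin. Six replicates per group; mean ± SEM, two-tailed t-test.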

[8] = molecular target: MET receptor tyrosine kinase (RTK); settings: read-out: IC50 MET receptor tyrosine kinase; cited from earlier work
ABHD6 = settings: cited from earlier work

SMILES: O=C(Nc1ccc(Cl)cc1)Nc1cccc(-c2cn(Cc3ccc(Br)cc3)nn2)c1 [Compound 3c, 1-(3-(1-(4-Bromobenzyl)-1H-1,2,3-Triazol-4-Yl)phenyl)-3-(4-Chlorophenyl)urea]
Dead and living cells staining (Huh-7 cells [1]): dead cells were increased significantly in a dose-dependent manner
DNA damage (Huh-7 cells [2]): significantly stimulated DNA damage in a concentration-dependent manner
mortality (Female KM mice; 14-day observation, female KM mice): no mortality
body weight vs vehicle control group (Female KM mice; 14 days, all time points): no statistically significant differences
organ coefficient and histopathological assessments of major organs (Female KM mice; cardiac, hepatic, splenic, pulmonary, renal tissues): no detectable toxicological alterations
IC50 (Huh-7 cells [3]; Homo sapiens, Huh-7, 72 h): 10.2 ± 1.32 µM
autophagosome in tumor cells (Huh-7 cells [4]): increased dramatically
expression of Keap1 (mRNA) (Huh-7 cells [5]): upregulated
expression of oxidative stress genes Nrf2, Gpx4, TNFa (mRNA) (Huh-7 cells [5]): no significant changes
expressions of p53, p21, H2AX, Bcl2, caspase6, caspase7, ATG5 and ATG7 (mRNA) (Huh-7 cells [5]): did not influence
apoptotic cells (Huh-7 cells [6]): dose-dependent increases in apoptotic cells

SMILES: O=C(Nc1cccc(-c2cn(Cc3ccc(Br)cc3)nn2)c1)Nc1ccccc1Br [Compound 3e, 1-(3-(1-(4-Bromobenzyl)-1H-1,2,3-Triazol-4-Yl)phenyl)-3-(2-Bromophenyl)urea]
Dead and living cells staining (Huh-7 cells [1]): dead cells were increased significantly in a dose-dependent manner
H2AX protein expression (Huh-7 cells [7]): significantly increased
DNA damage (Huh-7 cells [2]): significantly stimulated DNA damage in a concentration-dependent manner
IC50 (Huh-7 cells [3]; Homo sapiens, Huh-7, 72 h): 12.2 ± 1.31 µM
autophagosome in tumor cells (Huh-7 cells [4]): increased dramatically
DNA damaged genes and autophagy genes (mRNA) (Huh-7 cells [5]): not changed
expression of Bcl2 (mRNA) (Huh-7 cells [5]): increased largely
expression of Gpx4 and TNFa (mRNA) (Huh-7 cells [5]): also increased
apoptotic cells (Huh-7 cells [6]): dose-dependent increases in apoptotic cells

SMILES: O=c1[nH]cc(F)c(=O)[nH]1 [Compound 5-FU, reference compound]
IC50 (Huh-7 cells [3]; 72-hour exposure, CCK-8): 39 ± 0.56 µM

SMILES: O=C(Nc1ccc(Cl)cc1)Nc1ccc(-c2cn(Cc3ccc(Cl)cc3)nn2)cc1 [Compound 5a, 1-(4-(1-(4-Chlorobenzyl)-1H-1,2,3-Triazol-4-Yl)phenyl)-3-(4-Chlorophenyl)urea]
IC50 (Huh-7 cells [3]; Homo sapiens, Huh-7, 72 h): > 50 µM

SMILES: O=C(Nc1ccc(Cl)cc1)Nc1ccc(-c2cn(Cc3cccc(Cl)c3)nn2)cc1 [Compound 5b, 1-(4-(1-(3-Chlorobenzyl)-1H-1,2,3-Triazol-4-Yl)phenyl)-3-(4-Chlorophenyl)urea]
IC50 (Huh-7 cells [3]; Homo sapiens, Huh-7, 72 h): > 50 µM

SMILES: O=C(Nc1ccc(Cl)cc1)Nc1ccc(-c2cn(Cc3ccc(Br)cc3)nn2)cc1 [Compound 5c, 1-(4-(1-(4-Bromobenzyl)-1H-1,2,3-Triazol-4-Yl)phenyl)-3-(4-Chlorophenyl)urea]
IC50 (Huh-7 cells [3]; Homo sapiens, Huh-7, 72 h): > 50 µM

SMILES: O=C(Nc1ccc(-c2cn(Cc3ccc(Cl)cc3)nn2)cc1)Nc1ccccc1Br [Compound 5d, 1-(2-Bromophenyl)-3-(4-(1-(4-Chlorobenzyl)-1H-1,2,3-Triazol-4-Yl)phenyl)urea]
IC50 (Huh-7 cells [3]; Homo sapiens, Huh-7, 72 h): > 50 µM

SMILES: O=C(Nc1ccc(-c2cn(Cc3ccc(Br)cc3)nn2)cc1)Nc1ccccc1Br [Compound 5e, 1-(4-(1-(4-Bromobenzyl)-1H-1,2,3-Triazol-4-Yl)phenyl)-3-(2-Bromophenyl)urea]
IC50 (Huh-7 cells [3]; Homo sapiens, Huh-7, 72 h): > 50 µM

SMILES: O=C(NCCN1CCOCC1)Nc1nc2ccc(Sc3nnc4ccc(-c5ccc(F)cc5)nn34)cc2s1 [II]
IC50 [8]: 0.0042 µM

SMILES: O=C(c1cccc(-c2ccc(-c3cn(C(=O)N4CCCCC4c4ccccc4)nn3)cc2)c1)N1CCCCC1 (stereo not drawn) [KT185]
in vivo selectivity (ABHD6): exceptional in vivo selectivity

Results, then the compound that gave them:

IC50 (Huh-7 cells [3]; Homo sapiens, Huh-7, 72 h): > 50 µM
SMILES: O=C(NCc1cn(Cc2ccc(Cl)cc2)nn1)Nc1ccc(Cl)cc1 [Compound 7a, 1-((1-(4-Chlorobenzyl)-1H-1,2,3-Triazol-4-Yl)methyl)-3-(4-Chlorophenyl)urea]

IC50 (Huh-7 cells [3]; Homo sapiens, Huh-7, 72 h): > 50 µM
SMILES: O=C(NCc1cn(Cc2cccc(Cl)c2)nn1)Nc1ccc(Cl)cc1 [Compound 7b, 1-((1-(3-Chlorobenzyl)-1H-1,2,3-Triazol-4-Yl)methyl)-3-(4-Chlorophenyl)urea]

IC50 (Huh-7 cells [3]; Homo sapiens, Huh-7, 72 h): > 50 µM
SMILES: O=C(NCc1cn(Cc2ccc(Br)cc2)nn1)Nc1ccc(Cl)cc1 [Compound 7c, 1-((1-(4-Bromobenzyl)-1H-1,2,3-Triazol-4-Yl)methyl)-3-(4-Chlorophenyl)urea]

IC50 (Huh-7 cells [3]; Homo sapiens, Huh-7, 72 h): > 50 µM
SMILES: O=C(NCc1cn(Cc2ccc(Cl)cc2)nn1)Nc1ccccc1Br [Compound 7d, 1-(2-Bromophenyl)-3-((1-(4-Chlorobenzyl)-1H-1,2,3-Triazol-4-Yl)methyl)urea]

IC50 (Huh-7 cells [3]; Homo sapiens, Huh-7, 72 h): > 50 µM
SMILES: O=C(NCc1cn(Cc2ccc(Br)cc2)nn1)Nc1ccccc1Br [Compound 7e, 1-((1-(4-Bromobenzyl)-1H-1,2,3-Triazol-4-Yl)methyl)-3-(2-Bromophenyl)urea]
